Here are results for one compound from ChEMBL document CHEMBL2086264.

For one experiment, the system named is Streptococcus pneumoniae. Nature of the experiment: Antibacterial activity against Streptococcus pneumoniae R6 after overnight incubation by microbroth dilution assay. In kind it is functional. A digest of the protocol:
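CLSI M7A7 microbroth dilution in Mueller-Hinton broth; S. pneumoniae broth given 5% lysed horse blood. DMSO stocks of 10 mg/mL; twofold dilutions to final 200–0.0125 µg/mL. Mid-log inoculum (OD600 0.5) diluted to final OD600 0.0005 (~10^5 CFU/mL). Overnight at 37°C; MIC is the lowest concentration inhibiting 90% of visible growth.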

The subject of experiment [1] is Bacillus anthracis. Nature of the experiment: Antibacterial activity against Bacillus anthracis after overnight incubation by microbroth dilution assay. In kind it is functional. For orientation: Dilution methods test growth across graded concentrations, often in twofold steps.
For experiment [2], the system named is Staphylococcus aureus subsp. aureus RN4220. The experiment in a line: Inhibition of PlsY-mediated lipid synthesis in Staphylococcus aureus RN4220 harboring gpsA mutant assessed as inhibition of [14C]acetate incorporation into fatty acid at 50 uM incubated for 15 mins prior to [14C]acetate addition measured after 30 mins by scintillation counting. A digest of the protocol: (§1)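 Mid-log S. aureus RN4220 (OD600 0.5) split into 10 mL aliquots. Compound or DMSO added for 15 min, then 10 µCi [14C]acetate for 30 min. Cells PBS-washed, lipids extracted by Bligh–Dyer, scintillation counted and normalized to OD600. Duplicates, mean with standard error.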

Another experiment relates to Staphylococcus aureus. The experiment in a line: Inhibition of DNA synthesis in Staphylococcus aureus RN4220 harboring gpsA mutant assessed as inhibition of [3H]thymidine incorporation into DNA at 50 uM incubated for 15 mins before [3H]thymidine addition measured after 30 mins by scintillation counting. The format is functional, organism-based. The method in brief:
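RN4220 at OD600 0.5 in 10 mL aliquots, 15 min with compound. Then 30 min with 10 µCi label: 3H amino acid mix (protein), [3H]thymidine (DNA) or [3H]uracil (stable RNA). Cells collected on 0.45 µm filters, counted, OD600-normalized and expressed relative to untreated cells. Duplicates, mean with standard error.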

Experiment [3] deals with Staphylococcus aureus subsp. aureus RN4220. The experiment in a line: Inhibition of PlsY-mediated lipid synthesis in Staphylococcus aureus RN4220 harboring gpsA mutant assessed as inhibition of [14C]acetate incorporation into fatty acid incubated for 15 mins prior to [14C]acetate addition measured after 30 mins by scintillation counting. A digest of the protocol: as §1

The test system is the same in experiment [4]. The experiment in a line: Inhibition of PlsY-mediated lipid synthesis in Staphylococcus aureus RN4220 harboring gpsA mutant assessed as increase in [14C]-labeled free fatty acid level.
For experiment [5] the test system is unchanged. Nature of the experiment: Inhibition of PlsY in Staphylococcus aureus RN4220 harboring gpsA mutant assessed as Fab4-mediated fatty acid chain elongation measured as 17C fatty acid level at 25 uM after 2.5 hrs by mass spectrophotometry. Also on record: scale not given: the % may be the effect or the level left. The method in brief: (§2)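 RN4220 grown in Luria-Bertani broth at 37°C with 225 rpm shaking to OD600 0.5. 50 mL cultures treated for 2.5 h alongside a DMSO control. Lipids extracted by Bligh–Dyer and fatty acids analyzed by gas chromatography. Weight percent, mean of duplicates; not detected means <1%.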

Experiment [6] shares this test system. The experiment in a line: Inhibition of PlsY in Staphylococcus aureus RN4220 harboring gpsA mutant assessed as Fab4-mediated fatty acid chain elongation measured as 15C fatty acid level at 50 uM after 2.5 hrs by mass spectrophotometry. Set-up: scale not given: the % may be the effect or the level left. A digest of the protocol:
as §2

The test system is the same in experiment [7]. Nature of the experiment: Inhibition of PlsY in Staphylococcus aureus RN4220 harboring gpsA mutant assessed as Fab4-mediated fatty acid chain elongation measured as 16C fatty acid level at 50 uM after 2.5 hrs by mass spectrophotometry. Set-up: scale not given: the % may be the effect or the level left. A digest of the protocol:
as §2

Experiment [8] shares this test system. The experiment in a line: Inhibition of PlsY in Staphylococcus aureus RN4220 harboring gpsA mutant assessed as Fab4-mediated fatty acid chain elongation measured as 17C fatty acid level at 50 uM after 2.5 hrs by mass spectrophotometry. Set-up: scale not given: the % may be the effect or the level left. The method in brief:
as §2

Experiment [9] shares this test system. The experiment in a line: Inhibition of PlsY in Staphylococcus aureus RN4220 harboring gpsA mutant assessed as accumulation of long chain acyl-ACP at 12.5 to 100 uM after 2.5 hrs by Western blot analysis. A digest of the protocol: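 Mid-log RN4220 (OD600 0.5) in 50 mL aliquots treated with compound at 37°C. Cell extracts loaded according to OD600 for similar total protein. Acyl-ACP species separated on 15% polyacrylamide gels containing 2 M urea, then detected by western blot with anti-ACP antibody.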

For experiment [10], the system named is Bacillus anthracis. The experiment in a line: Inhibition of protein synthesis in Bacillus anthracis sterne assessed as Inhibition of [3H]amino acid incorporation into protein incubated for 15 mins prior to [3H]amino acid addition measured after 30 mins by scintillation counting. The format is functional, organism-based.
The test system of experiment [11] is Bacillus anthracis. Nature of the experiment: Inhibition of DNA synthesis in Bacillus anthracis sterne assessed as Inhibition of [3H]thymidine incorporation into DNA incubated for 15 mins prior to [3H]thymidine addition measured after 30 mins by scintillation counting. The format is functional, organism-based. On the technique in general: Uptake of a labelled nucleoside into DNA is a usual measure of proliferation.

For experiment [12], the system named is Staphylococcus aureus subsp. aureus RN4220. The experiment in a line: Inhibition of PlsY-mediated lipid synthesis in Staphylococcus aureus RN4220 assessed as inhibition of [14C]acetate incorporation into membrane phospholipids incubated for 15 mins prior to [14C]acetate addition measured after 30 mins by scintillation counting. A digest of the protocol:
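Cultures grown from OD600 0.1 to 0.5, split into 10 mL aliquots, exposed to inhibitor or DMSO control for 15 min, then pulsed with [14C]acetate (10 µCi) for 30 min. Cells washed 4× in PBS, lipids extracted by Bligh and Dyer, counted by scintillation and normalized to OD600. Duplicates, mean with standard error.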

≈ marks a conversion by molar mass, not a printed value. Calls of active or inactive are those of the source. The calls are words filed in the database; no cut-off is given here.

Broadly, the MIC90 is the lowest concentration that inhibits either 90% of growth or 90% of the strains tested, depending on the study. For `O=C(CCCCCCCc1ccccc1)NS(=O)(=O)Oc1ccccc1`, the figures for the MIC90 with Streptococcus pneumoniae and against Bacillus anthracis [1] were 100 µg/mL (≈ 266 µM) and 6.25 µg/mL (≈ 16.6 µM), respectively. The inhibition result (in experiment [2]; in [4]; in [9]; in the experiment with Bacillus anthracis [10]; in the experiment on Bacillus anthracis [11]) was “Active” each time. Also, the inhibition entry in the experiment on Staphylococcus aureus is “inactive”. The inhibition result in experiment [3] and in experiment [12] was “Dose-dependent effect” in each case. Besides, the Activity in experiment [5] came to 10%; in [6], 32%; in experiment [7], 6%; in experiment [8] it was 8%.
